Measurements: ChEMBL document CHEMBL5653630, “Activation of the p53-MDM4 regulatory axis defines the anti-tumour response to PRMT5 inhibition through its role in regulating cellular splicing” (Sci Rep, 2018)
Values belong to the compound of their own block, whether it stands above or below them. Calls of active or inactive are those of the source. No cut-off for these calls is given here.

Legend:
Z-138 = test: Induction of cell cycle arrest in human Z138 cells assessed as accumulation of cells at G1 phase cells measured upto 1000 nM by propidium iodide staining based flow cytometric analysis; format: functional; details: time 1-10 day, TDE = time-dependent effect
U-251 = test: Antiproliferative activity against human U-251MG cells assessed as cell growth inhibition incubated for 6 days by celltiter-glo assay; format: functional; details: U-251, 144 h, time 6 day
How it was run: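 Cells seeded in 384-well plates at an optimized density and held 24 h. CellTiter-Glo luminescence read at Day 0 and Day 6. Four-parameter fit. gIC50 = midpoint of the growth window between DMSO and T0. Curves required ≥1.5 population doublings.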

[1] = Antiproliferative activity against human MT-3 cells assessed as cell growth inhibition incubated for 10 days; format: functional; details: MT-3, 240 h, time 10 day
BeWo = test: Antiproliferative activity against human BeWo cells assessed as cell growth inhibition incubated for 10 days; format: functional; details: 240 h, time 10 day
How it was run: (§1)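 Cells kept in RPMI-1640 with 10% FBS, 2 mM L-alanyl-L-glutamine and 1 mM Na pyruvate (or a special medium) at 37°C, 5% CO2. Compound added 24 h after seeding, 10 concentrations in 3.16-fold dilution, 0.1% DMSO final. Medium replaced and cells re-dosed at 168 h; 240 h incubation. Nuclei fixed, dye-stained and imaged. gIC50 = growth midway between untreated and time-zero cell counts, from a 4-parameter fit.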

[2] = Antiproliferative activity against human RKOAS451 cells assessed as cell growth inhibition incubated for 10 days; format: functional; details: RKOAS451, 240 h, time 10 day
SW-620 = test: Antiproliferative activity against human SW620 cells assessed as cell growth inhibition incubated for 10 days; format: functional; details: SW-620, 240 h, time 10 day
HT-29 = test: Antiproliferative activity against human HT-29 cells assessed as cell growth inhibition incubated for 10 days; format: functional; details: HT-29, 240 h, time 10 day
How it was run: (§2)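 Outsourced panel run in 384-well plates. Cells were grown in RPMI-1640/10% FBS or a special medium at 37°C, 5% CO2. Compound was added 24 h after seeding as a 10-point, 3.16-fold series in 0.1% DMSO. Medium was refreshed and cells re-dosed at 168 h, with a time-zero plate kept. At 240 h cells were fixed, nuclei stained and imaged. gIC50 is growth midway between untreated and time zero, from a 4-parameter fit.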

HCT-15 = test: Antiproliferative activity against human HCT-15 cells assessed as cell growth inhibition incubated for 10 days; format: functional; details: HCT-15, 240 h, time 10 day; how it was run: as §2
DB = test: Antiproliferative activity against human DB cells assessed as cell growth inhibition incubated for 10 days; format: functional; details: 240 h, time 10 day; how it was run: as §2
SR = test: Antiproliferative activity against human SR cells assessed as cell growth inhibition incubated for 10 days; format: functional; details: 240 h, time 10 day
RL95-2 = test: Antiproliferative activity against human RL95-2 cells assessed as cell growth inhibition incubated for 10 days; format: functional; details: RL95-2, 240 h, time 10 day
OE19 = test: Antiproliferative activity against human OE19 cells assessed as cell growth inhibition incubated for 10 days; format: functional; details: OE19, 240 h, time 10 day
[3] = Antiproliferative activity against human OCUG-1 cells assessed as cell growth inhibition incubated for 10 days; format: functional; details: OCUG-1, 240 h, time 10 day
AGS = test: Antiproliferative activity against human AGS cells assessed as cell growth inhibition incubated for 10 days; format: functional; details: 240 h, time 10 day; how it was run: as §1
CAL-27 = test: Antiproliferative activity against human CAL-27 cells assessed as cell growth inhibition incubated for 10 days; format: functional; details: CAL-27, 240 h, time 10 day; how it was run: as §1
SCC-25 = test: Antiproliferative activity against human SCC-25 cells assessed as cell growth inhibition incubated for 10 days; format: functional; details: SCC-25, 240 h, time 10 day
786-0 = test: Antiproliferative activity against human 786-0 cells assessed as cell growth inhibition incubated for 10 days; format: functional; details: 786-0, 240 h, time 10 day; how it was run: as §1
HLE = test: Antiproliferative activity against human HLE cells assessed as cell growth inhibition incubated for 10 days; format: functional; details: 240 h, time 10 day; how it was run: as §2
Daoy = test: Antiproliferative activity against human Daoy cells assessed as cell growth inhibition incubated for 10 days; format: functional; details: 240 h, time 10 day; how it was run: as §2
U-266 = test: Antiproliferative activity against human U266B1 cells assessed as cell growth inhibition incubated for 10 days; format: functional; details: U-266, 240 h, time 10 day
CHP-212 = test: Antiproliferative activity against human CHP-212 cells assessed as cell growth inhibition incubated for 10 days; format: functional; details: CHP-212, 240 h, time 10 day; how it was run: as §1
MC-IXC = test: Antiproliferative activity against human MC-IXC cells assessed as cell growth inhibition incubated for 10 days; format: functional; details: 240 h, time 10 day
BPH-1 = test: Antiproliferative activity against human BPH-1 cells assessed as cell growth inhibition incubated for 10 days; format: functional; details: BPH-1, 240 h, time 10 day; how it was run: as §1
A-427 = test: Antiproliferative activity against human A-427 cells assessed as cell growth inhibition incubated for 10 days; format: functional; details: A-427, 240 h, time 10 day; how it was run: as §1
COR-L23 = test: Antiproliferative activity against human COR-L23 cells assessed as cell growth inhibition incubated for 10 days; format: functional; details: COR-L23, 240 h, time 10 day; how it was run: as §2
SW900 = test: Antiproliferative activity against human SW900 cells assessed as cell growth inhibition incubated for 10 days; format: functional; details: SW900, 240 h, time 10 day
MIA PaCa-2 = test: Antiproliferative activity against human MIA PaCa-2 cells assessed as cell growth inhibition incubated for 10 days; format: functional; details: MIA PaCa-2, 240 h, time 10 day
SU.86.86 = test: Antiproliferative activity against human SU-86-86 cells assessed as cell growth inhibition incubated for 10 days; format: functional; details: SU.86.86, 240 h, time 10 day
DU-145 = test: Antiproliferative activity against human DU-145 cells assessed as cell growth inhibition incubated for 10 days; format: functional; details: DU-145, 240 h, time 10 day; how it was run: as §2
CWR22R = test: Antiproliferative activity against human 22Rv1 cells assessed as cell growth inhibition incubated for 10 days; format: functional; details: 22Rv1, 240 h, time 10 day; how it was run: as §1
SJRH30 = test: Antiproliferative activity against human SJRH30 cells assessed as cell growth inhibition incubated for 10 days; format: functional; details: SJRH30, 240 h, time 10 day
SAOS-2 = test: Antiproliferative activity against human SAOS-2 cells assessed as cell growth inhibition incubated for 10 days; format: functional; details: SAOS-2, 240 h, time 10 day
SW1353 = test: Antiproliferative activity against human SW1353 cells assessed as cell growth inhibition incubated for 10 days; format: functional; details: SW1353, 240 h, time 10 day
DMS-114 = test: Antiproliferative activity against human DMS-114 cells assessed as cell growth inhibition incubated for 10 days; format: functional; details: DMS-114, 240 h, time 10 day; how it was run: as §2
CAL-62 = test: Antiproliferative activity against human CAL-62 cells assessed as cell growth inhibition incubated for 10 days; format: functional; details: CAL-62, 240 h, time 10 day; how it was run: as §1
[4] = target: Protein arginine N-methyltransferase 5 (Homo sapiens) (UniProt O14744); test: Inhibition of PRMT5 in human Z138 cells expressing full length MDM4 assessed as induction of p21 at 1 uM incubated for 4 days by Western blot analysis; format: cell-based; details: time 4.0 day
Sequence of Protein arginine N-methyltransferase 5 (Homo sapiens) (O14744 whole entry): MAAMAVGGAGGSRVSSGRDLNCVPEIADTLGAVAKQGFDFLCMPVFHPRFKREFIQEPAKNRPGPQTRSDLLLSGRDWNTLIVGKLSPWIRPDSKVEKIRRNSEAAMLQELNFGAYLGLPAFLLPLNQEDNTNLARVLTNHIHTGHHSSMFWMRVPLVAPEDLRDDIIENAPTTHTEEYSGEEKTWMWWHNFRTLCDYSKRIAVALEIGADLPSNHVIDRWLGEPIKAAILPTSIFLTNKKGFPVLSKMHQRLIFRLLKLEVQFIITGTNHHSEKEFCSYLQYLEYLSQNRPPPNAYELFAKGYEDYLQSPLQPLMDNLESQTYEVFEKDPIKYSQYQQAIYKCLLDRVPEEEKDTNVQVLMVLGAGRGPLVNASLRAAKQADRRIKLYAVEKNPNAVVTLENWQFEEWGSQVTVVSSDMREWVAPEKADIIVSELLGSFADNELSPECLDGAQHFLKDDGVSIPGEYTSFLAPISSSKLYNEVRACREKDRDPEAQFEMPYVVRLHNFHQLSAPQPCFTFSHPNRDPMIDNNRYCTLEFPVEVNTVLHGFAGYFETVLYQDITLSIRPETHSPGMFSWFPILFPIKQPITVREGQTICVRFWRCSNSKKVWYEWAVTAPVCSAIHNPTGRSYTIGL

SMILES: CC(=O)N1CCC(Nc2cc(C(=O)NC[C@H](O)CN3CCc4ccccc4C3)ncn2)CC1 [PEMRAMETOSTAT]
Activity (Z-138): Tde

GI50 (U-251): 3.49 µM
GI50 (SW-620): 5.64 µM
GI50 (HT-29): 95.2 nM
GI50 (HCT-15): 68.4 nM
GI50 (AGS): 2030 nM
GI50 (786-0): 20.3 nM
GI50 (SW900): 3.25 µM
GI50 (MIA PaCa-2): 158 nM
GI50 (DU-145): 151 nM
GI50 (SW1353): 129 nM
inhibition [4]: inactive
SMILES: O=C(NC[C@H](O)CN1CCc2ccccc2C1)c1ccnc(NC2CCC2)c1
GI50 [1]: 46.4 nM
GI50 (BeWo): 1090 nM
GI50 [2]: 113 nM
GI50 (DB): 2.51 nM
GI50 (SR): 275 nM
GI50 (RL95-2): 218 nM
GI50 (OE19): 98 nM
GI50 [3]: 379 nM
GI50 (CAL-27): 103 nM
GI50 (SCC-25): 273 nM
GI50 (HLE): 174 nM
GI50 (Daoy): 270 nM
GI50 (U-266): 78.5 nM
GI50 (CHP-212): 24 nM
GI50 (MC-IXC): 615 nM
GI50 (BPH-1): 718 nM
GI50 (A-427): 130 nM
GI50 (COR-L23): 147 nM
GI50 (SU.86.86): 934 nM
GI50 (CWR22R): 2480 nM
GI50 (SJRH30): 472 nM
GI50 (SAOS-2): 48.2 nM
GI50 (DMS-114): 1010 nM
GI50 (CAL-62): 253 nM
